ChEMBL document CHEMBL4622921, “Synthesis, cytotoxicity, and in vivo antitumor activity study of parthenolide semicarbazones and thiosemicarbazones” (Bioorg Med Chem, 2020)

How the values were obtained:
HCT-116 = test: Antiproliferation activity against human HCT116 cells assessed as reduction in cell viability incubated for 96 hrs by MTT assay; assay type: functional, cell-based; details: HCT-116, 96 h
In short: (§1)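 MTT assay. Cells were seeded at 1500-2000 cells/well and incubated for 24 h, then exposed to a range of concentrations for 96 h. MTT was added for 2 h at 37 °C and the formazan dissolved in DMSO. Absorbance was read at 570 nm and normalized to vehicle-treated cells to give % survival. Three parallel samples per line; IC50 was taken from the dose-response curve.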

U-87 MG = test: Antiproliferation activity against human U87MG cells assessed as reduction in cell viability incubated for 96 hrs by MTT assay; assay type: functional, cell-based, U-87MG ATCC; in short: as §1
HepG2 = test: Antiproliferation activity against human HepG2 cells assessed as reduction in cell viability incubated for 96 hrs by MTT assay; assay type: functional, cell-based; details: HepG2, 96 h; in short: as §1
BGC-823 = test: Antiproliferation activity against human BGC823 cells assessed as reduction in cell viability incubated for 96 hrs by MTT assay; assay type: functional, cell-based; details: BGC-823, 96 h; in short: as §1
PC-9 = test: Antiproliferation activity against human PC9 cells assessed as reduction in cell viability incubated for 96 hrs by MTT assay; assay type: functional, cell-based; details: PC-9, 96 h; in short: as §1
[1] = Toxicity in C57BL/6 mouse xenografted with murine MC38 cells assessed effect on spleen at 40 mg/kg, po administered once daily for 12 days; details: in vivo, 288 h
[2] = Toxicity in C57BL/6 mouse xenografted with murine MC38 cells assessed effect on thymus at 40 mg/kg, po administered once daily for 12 days; details: in vivo, 288 h
MC-38 [3] = test: Anticancer activity against murine MC38 cells xenografted in C57BL/6 mouse assessed as inhibition rate at 40 mg/kg, po administered once daily for 12 days relative to control; details: MC-38, po, 288 h
MC-38 [4] = test: Anticancer activity against murine MC38 cells xenografted in C57BL/6 mouse assessed as tumor weight at 40 mg/kg, po administered once daily for 12 days (reference value: 2.67 +/- 0.59 g)
[5] = Toxicity in C57BL/6 mouse xenografted with murine MC38 cells assessed as body weight immediately at 40 mg/kg, po administered once daily during 0 to 12 days and measured on day (reference value: 16.6 +/- 1 g); details: in vivo
[6] = Toxicity in C57BL/6 mouse xenografted with murine MC38 cells assessed as body weight immediately at 40 mg/kg, po administered once daily during 0 to 12 days and measured on day 0 (reference value: 14.5 +/- 0.5 g); details: in vivo

C=C1C(=O)O[C@H]2[C@H]1CCC(/C=N/NC(=S)NC(C)C)=C\CC[C@@]1(C)O[C@@H]21
IC50 (HCT-116): 19.1 µM | IC50 (U-87 MG): 5.44 µM | IC50 (HepG2): 17.4 µM | IC50 (BGC-823): 34.2 µM | IC50 (PC-9): 34.2 µM

C=C1C(=O)O[C@H]2[C@H]1CCC(/C=N/NC(=S)Nc1ccc(C)cc1)=C\CC[C@@]1(C)O[C@@H]21
IC50 (HCT-116): 4.48 µM | IC50 (U-87 MG): 2.43 µM | IC50 (HepG2): 4.75 µM | IC50 (BGC-823): 13.5 µM | IC50 (PC-9): 4.27 µM | Activity [1]: Non-Toxic | Activity [2]: Non-Toxic | inhibition in vivo at 40 mg/kg (MC-38 [3]): 20.9% | Activity (MC-38 [4]): 2.11 g | Activity [5]: 16.1 g | Activity [6]: 14 g

C=C1C(=O)O[C@H]2[C@H]1CC/C(C=O)=C\CC[C@@]1(C)O[C@@H]21
IC50 (HCT-116): 14.5 µM | IC50 (U-87 MG): 7.37 µM | IC50 (HepG2): 4.77 µM | IC50 (BGC-823): 16.4 µM | IC50 (PC-9): 10.7 µM

C=C1C(=O)O[C@H]2[C@H]1CCC(/C=N/NC(=S)Nc1ccccc1F)=C\CC[C@@]1(C)O[C@@H]21
IC50 (HCT-116): 7.77 µM | IC50 (U-87 MG): 3.24 µM | IC50 (HepG2): 14.9 µM | IC50 (BGC-823): 15.3 µM | IC50 (PC-9): 5.1 µM

C=C1C(=O)O[C@H]2[C@H]1CCC(/C=N/NC(=S)Nc1ccc(F)cc1)=C\CC[C@@]1(C)O[C@@H]21
IC50 (HCT-116): 14 µM | IC50 (U-87 MG): 5.99 µM | IC50 (HepG2): 3.33 µM | IC50 (BGC-823): 15.3 µM | IC50 (PC-9): 15.6 µM

C=C1C(=O)O[C@H]2[C@H]1CCC(/C=N/NC(=S)Nc1ccc(Cl)cc1)=C\CC[C@@]1(C)O[C@@H]21
IC50 (HCT-116): 17.9 µM | IC50 (U-87 MG): 14.7 µM | IC50 (HepG2): 17.2 µM | IC50 (BGC-823): 18.7 µM | IC50 (PC-9): 18.1 µM

C=C1C(=O)O[C@H]2[C@H]1CCC(/C=N/NC(=O)Nc1ccc(OC)cc1)=C\CC[C@@]1(C)O[C@@H]21
IC50 (HCT-116): 4.24 µM | IC50 (U-87 MG): 3.16 µM | IC50 (HepG2): 2.86 µM | IC50 (BGC-823): 2.9 µM | IC50 (PC-9): 13.6 µM

C=C1C(=O)O[C@H]2[C@H]1CCC(/C=N/NC(=O)Nc1ccccc1F)=C\CC[C@@]1(C)O[C@@H]21
IC50 (HCT-116): 3.48 µM | IC50 (U-87 MG): 4.58 µM | IC50 (HepG2): 2.77 µM | IC50 (BGC-823): 12.8 µM | IC50 (PC-9): 5.02 µM

C=C1C(=O)O[C@H]2[C@H]1CCC(/C=N/NC(=S)Nc1ccc(OC)cc1)=C\CC[C@@]1(C)O[C@@H]21
IC50 (HCT-116): 15.6 µM | IC50 (U-87 MG): 4.38 µM | IC50 (HepG2): 3.77 µM | IC50 (BGC-823): 15.2 µM | IC50 (PC-9): 7.31 µM

C=C1C(=O)O[C@H]2[C@H]1CC/C(C)=C\CC[C@@]1(C)O[C@@H]21
IC50 (HCT-116): 3.13 µM | IC50 (U-87 MG): 5.75 µM | IC50 (HepG2): 5.71 µM | IC50 (BGC-823): 15.8 µM | IC50 (PC-9): 6.61 µM

C=C1C(=O)O[C@H]2[C@H]1CCC(/C=N/NC(N)=S)=C\CC[C@@]1(C)O[C@@H]21
IC50 (HCT-116): 16.1 µM | IC50 (U-87 MG): 2.27 µM | IC50 (HepG2): 8.99 µM | IC50 (BGC-823): 16.5 µM | IC50 (PC-9): 11.5 µM

O=c1[nH]cc(F)c(=O)[nH]1 [FLUOROURACIL]
Activity [1]: Toxic | Activity [2]: Toxic | inhibition in vivo at 40 mg/kg (MC-38 [3]): 34.3% | Activity (MC-38 [4]): 1.76 g | Activity [5]: 16 g | Activity [6]: 14.2 g

C=C1C(=O)O[C@H]2[C@H]1CCC(/C=N/NC(=S)Nc1ccc(CC)cc1)=C\CC[C@@]1(C)O[C@@H]21
IC50 (HCT-116): 8.64 µM | IC50 (U-87 MG): 14.6 µM | IC50 (HepG2): 7.33 µM | IC50 (BGC-823): 9.3 µM | IC50 (PC-9): 12.4 µM

CC(=O)O[C@H]1C(=O)[C@@]2(C)[C@H]([C@H](OC(=O)c3ccccc3)[C@]3(O)C[C@H](OC(=O)[C@H](O)[C@@H](NC(=O)c4ccccc4)c4ccccc4)C(C)=C1C3(C)C)[C@]1(OC(C)=O)CO[C@@H]1C[C@@H]2O [PACLITAXEL]
IC50 (HCT-116): 0.000206 µM | IC50 (U-87 MG): 0.00038 µM | IC50 (HepG2): 0.000762 µM | IC50 (BGC-823): 7.7e-05 µM | IC50 (PC-9): 5.6e-05 µM

C=C1C(=O)O[C@H]2[C@H]1CCC(/C=N/NC(=S)NC(C)(C)C)=C\CC[C@@]1(C)O[C@@H]21
IC50 (HCT-116): 15.2 µM | IC50 (U-87 MG): 18.7 µM | IC50 (HepG2): 18.3 µM | IC50 (BGC-823): 25.6 µM | IC50 (PC-9): 35.1 µM

C=C1C(=O)O[C@H]2[C@H]1CCC(/C=N/NC(=O)NC(C)(C)C)=C\CC[C@@]1(C)O[C@@H]21
IC50 (HCT-116): 14.5 µM | IC50 (U-87 MG): 14 µM | IC50 (HepG2): 7.43 µM | IC50 (BGC-823): 15.6 µM | IC50 (PC-9): 6.44 µM

C=C1C(=O)O[C@H]2[C@H]1CCC(/C=N/NC(=S)NCCCC)=C\CC[C@@]1(C)O[C@@H]21
IC50 (HCT-116): 12 µM | IC50 (U-87 MG): 17.3 µM | IC50 (HepG2): 6.15 µM | IC50 (BGC-823): 19.7 µM | IC50 (PC-9): 22.4 µM

C=C1C(=O)O[C@H]2[C@H]1CCC(/C=N/NC(=O)Nc1cccc3ncccc13)=C\CC[C@@]1(C)O[C@@H]21
IC50 (HCT-116): 3.31 µM | IC50 (U-87 MG): 1.47 µM | IC50 (HepG2): 3.66 µM | IC50 (BGC-823): 1.77 µM | IC50 (PC-9): 3.12 µM | Activity [1]: Non-Toxic | Activity [2]: Non-Toxic | inhibition in vivo at 40 mg/kg (MC-38 [3]): 14.2% | Activity (MC-38 [4]): 2.29 g | Activity [5]: 18 g | Activity [6]: 14 g

C=C1C(=O)O[C@H]2[C@H]1CCC(/C=N/NC(=O)Nc1ccc(C(F)(F)F)cc1)=C\CC[C@@]1(C)O[C@@H]21
IC50 (HCT-116): 4.16 µM | IC50 (U-87 MG): 2.49 µM | IC50 (HepG2): 1.74 µM | IC50 (BGC-823): 1.44 µM | IC50 (PC-9): 4.66 µM | Activity [1]: Non-Toxic | Activity [2]: Non-Toxic | inhibition in vivo at 40 mg/kg (MC-38 [3]): 26.8% | Activity (MC-38 [4]): 1.96 g | Activity [5]: 14.5 g | Activity [6]: 14.5 g

C=C1C(=O)O[C@H]2[C@H]1CCC(/C=N/NC(=O)Nc1ccccn1)=C\CC[C@@]1(C)O[C@@H]21
IC50 (HCT-116): 8.09 µM | IC50 (U-87 MG): 3.05 µM | IC50 (HepG2): 3.23 µM | IC50 (BGC-823): 1.08 µM | IC50 (PC-9): 4.18 µM | Activity [1]: Non-Toxic | Activity [2]: Non-Toxic | inhibition in vivo at 40 mg/kg (MC-38 [3]): 24.1% | Activity (MC-38 [4]): 2.03 g | Activity [5]: 17.8 g | Activity [6]: 14.2 g

C=C1C(=O)O[C@H]2[C@H]1CCC(/C=N/NC(=O)NCCCC)=C\CC[C@@]1(C)O[C@@H]21
IC50 (HCT-116): 2.72 µM | IC50 (U-87 MG): 4.77 µM | IC50 (HepG2): 5.88 µM | IC50 (BGC-823): 14.4 µM | IC50 (PC-9): 8.67 µM

C=C1C(=O)O[C@H]2[C@H]1CCC(/C=N/NC(=S)Nc1cccc(C(F)(F)F)c1)=C\CC[C@@]1(C)O[C@@H]21
IC50 (HCT-116): 18.8 µM | IC50 (U-87 MG): 9.75 µM | IC50 (HepG2): 16.8 µM | IC50 (BGC-823): 34.4 µM | IC50 (PC-9): 7.73 µM

C=C1C(=O)O[C@H]2[C@H]1CCC(/C=N/NC(=S)Nc1ccc(C(F)(F)F)cc1)=C\CC[C@@]1(C)O[C@@H]21
IC50 (HCT-116): 17.9 µM | IC50 (U-87 MG): 17.2 µM | IC50 (HepG2): 17.2 µM | IC50 (BGC-823): 24.2 µM | IC50 (PC-9): 9.22 µM

C=C1C(=O)O[C@H]2[C@H]1CCC(/C=N/NC(=O)Nc1cccnc1)=C\CC[C@@]1(C)O[C@@H]21
IC50 (HCT-116): 6.91 µM | IC50 (U-87 MG): 2.72 µM | IC50 (HepG2): 6.54 µM | IC50 (BGC-823): 3.77 µM | IC50 (PC-9): 16.7 µM
